For experiment [1], the target named is PHD finger protein 23 (Homo sapiens, UniProt Q9BUL5). Kind of experiment: Inhibition of PHF23 (unknown origin) after 30 mins by AlphaScreen assay. The gist of the method:
(§1)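 AlphaScreen competition with histone peptide. Compounds in 3-fold, 10-point dilutions, top 10 or 30 μM; buffer 20 mM Tris pH 8.0, 25 mM NaCl, 2 mM DTT, 0.05% Tween-20. Protein-peptide mix 30 min RT, then streptavidin donor plus nickel-chelate acceptor beads (GST acceptor beads for GST-tagged PHF23, JARID1A) 30 min RT dark. Protein-free His6-biotin peptide counterscreen.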

For experiment [2], the target named is Lysine-specific demethylase 5A (Homo sapiens, UniProt P29375). Kind of experiment: Inhibition of JARID1A (unknown origin) after 30 mins by AlphaScreen assay. The gist of the method:
(§2)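 AlphaScreen competition with histone peptide. Compounds in 3-fold, 10-point dilutions, top 10 or 30 μM; buffer 20 mM Tris pH 8.0, 25 mM NaCl, 2 mM DTT, 0.05% Tween-20. Protein-peptide mix 30 min RT, then streptavidin donor plus nickel-chelate acceptor beads (GST acceptor beads for GST-tagged PHF23, JARID1A) 30 min RT dark. […] Protein-free His6-biotin peptide counterscreen.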

Experiment [3] addresses T1, Lethal(3)malignant brain tumor-like protein 3 (Homo sapiens, UniProt Q96JM7).
T1 sequence (Q96JM7 whole entry): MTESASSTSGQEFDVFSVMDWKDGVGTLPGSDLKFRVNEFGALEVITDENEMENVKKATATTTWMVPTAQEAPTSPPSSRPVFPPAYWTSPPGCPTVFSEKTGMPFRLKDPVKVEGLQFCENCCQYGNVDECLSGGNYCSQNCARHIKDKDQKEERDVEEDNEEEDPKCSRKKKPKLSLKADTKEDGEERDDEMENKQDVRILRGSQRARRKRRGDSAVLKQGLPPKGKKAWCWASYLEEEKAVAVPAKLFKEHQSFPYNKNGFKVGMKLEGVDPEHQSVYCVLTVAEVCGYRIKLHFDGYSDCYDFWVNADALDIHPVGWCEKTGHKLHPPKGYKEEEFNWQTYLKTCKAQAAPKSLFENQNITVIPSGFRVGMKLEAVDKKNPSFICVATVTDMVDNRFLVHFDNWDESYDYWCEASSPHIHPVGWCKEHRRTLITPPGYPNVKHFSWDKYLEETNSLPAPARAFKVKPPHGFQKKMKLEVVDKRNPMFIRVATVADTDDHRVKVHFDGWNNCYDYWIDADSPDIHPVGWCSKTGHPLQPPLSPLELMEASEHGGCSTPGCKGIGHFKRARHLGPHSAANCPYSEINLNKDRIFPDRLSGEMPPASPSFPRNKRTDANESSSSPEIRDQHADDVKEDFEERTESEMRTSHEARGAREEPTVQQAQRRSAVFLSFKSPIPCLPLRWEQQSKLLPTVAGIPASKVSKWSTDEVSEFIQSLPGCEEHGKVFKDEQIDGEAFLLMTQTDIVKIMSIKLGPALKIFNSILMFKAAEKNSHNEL
Kind of experiment: Inhibition of L3MBTL3 (unknown origin) using H4K20me2 as substrate after 30 mins by LNCE-TR-FRET assay.

Experiment [4] addresses TP53-binding protein 1 (Homo sapiens, UniProt Q12888). Kind of experiment: Inhibition of 53BP1 (unknown origin) after 30 mins by AlphaScreen assay. The gist of the method:
as §2

Experiment [5] has as its target T2, Lethal(3)malignant brain tumor-like protein 4 (Homo sapiens, UniProt Q8NA19).
T2 sequence (Q8NA19 whole entry): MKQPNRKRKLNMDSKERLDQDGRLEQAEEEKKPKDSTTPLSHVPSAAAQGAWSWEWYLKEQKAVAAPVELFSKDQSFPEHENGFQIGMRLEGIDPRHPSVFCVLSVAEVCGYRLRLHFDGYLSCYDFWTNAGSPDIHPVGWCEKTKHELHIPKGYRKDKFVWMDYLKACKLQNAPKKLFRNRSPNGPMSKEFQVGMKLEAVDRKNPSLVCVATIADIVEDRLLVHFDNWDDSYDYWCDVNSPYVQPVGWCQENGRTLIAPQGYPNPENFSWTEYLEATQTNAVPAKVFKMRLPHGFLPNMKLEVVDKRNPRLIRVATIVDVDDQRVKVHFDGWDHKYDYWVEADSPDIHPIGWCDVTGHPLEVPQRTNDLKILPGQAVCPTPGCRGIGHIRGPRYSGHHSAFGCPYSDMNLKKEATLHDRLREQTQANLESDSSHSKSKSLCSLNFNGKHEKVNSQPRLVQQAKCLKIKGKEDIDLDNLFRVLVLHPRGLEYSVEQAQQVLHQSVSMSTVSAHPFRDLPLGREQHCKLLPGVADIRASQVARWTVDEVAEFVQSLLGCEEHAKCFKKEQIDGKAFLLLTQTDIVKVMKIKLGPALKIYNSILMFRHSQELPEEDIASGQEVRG
In words: Inhibition of L3MBTL4 (unknown origin) after 30 mins by AlphaScreen assay. The gist of the method: as §1

In experiment [6] the target is T3, Chromobox protein homolog 7 (Homo sapiens, UniProt O95931).
T3 sequence (O95931 whole entry): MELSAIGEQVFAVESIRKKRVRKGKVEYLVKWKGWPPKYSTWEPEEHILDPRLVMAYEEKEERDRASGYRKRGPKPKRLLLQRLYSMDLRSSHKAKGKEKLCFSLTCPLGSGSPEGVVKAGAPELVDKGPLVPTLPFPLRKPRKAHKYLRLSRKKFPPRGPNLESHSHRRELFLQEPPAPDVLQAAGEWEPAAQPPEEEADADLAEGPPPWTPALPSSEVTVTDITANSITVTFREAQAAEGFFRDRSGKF
Kind of experiment: Inhibition of CBX7 (unknown origin) after 30 mins by AlphaScreen assay. The gist of the method:
as §1

Chain of Lysine-specific demethylase 5A (P29375 whole entry): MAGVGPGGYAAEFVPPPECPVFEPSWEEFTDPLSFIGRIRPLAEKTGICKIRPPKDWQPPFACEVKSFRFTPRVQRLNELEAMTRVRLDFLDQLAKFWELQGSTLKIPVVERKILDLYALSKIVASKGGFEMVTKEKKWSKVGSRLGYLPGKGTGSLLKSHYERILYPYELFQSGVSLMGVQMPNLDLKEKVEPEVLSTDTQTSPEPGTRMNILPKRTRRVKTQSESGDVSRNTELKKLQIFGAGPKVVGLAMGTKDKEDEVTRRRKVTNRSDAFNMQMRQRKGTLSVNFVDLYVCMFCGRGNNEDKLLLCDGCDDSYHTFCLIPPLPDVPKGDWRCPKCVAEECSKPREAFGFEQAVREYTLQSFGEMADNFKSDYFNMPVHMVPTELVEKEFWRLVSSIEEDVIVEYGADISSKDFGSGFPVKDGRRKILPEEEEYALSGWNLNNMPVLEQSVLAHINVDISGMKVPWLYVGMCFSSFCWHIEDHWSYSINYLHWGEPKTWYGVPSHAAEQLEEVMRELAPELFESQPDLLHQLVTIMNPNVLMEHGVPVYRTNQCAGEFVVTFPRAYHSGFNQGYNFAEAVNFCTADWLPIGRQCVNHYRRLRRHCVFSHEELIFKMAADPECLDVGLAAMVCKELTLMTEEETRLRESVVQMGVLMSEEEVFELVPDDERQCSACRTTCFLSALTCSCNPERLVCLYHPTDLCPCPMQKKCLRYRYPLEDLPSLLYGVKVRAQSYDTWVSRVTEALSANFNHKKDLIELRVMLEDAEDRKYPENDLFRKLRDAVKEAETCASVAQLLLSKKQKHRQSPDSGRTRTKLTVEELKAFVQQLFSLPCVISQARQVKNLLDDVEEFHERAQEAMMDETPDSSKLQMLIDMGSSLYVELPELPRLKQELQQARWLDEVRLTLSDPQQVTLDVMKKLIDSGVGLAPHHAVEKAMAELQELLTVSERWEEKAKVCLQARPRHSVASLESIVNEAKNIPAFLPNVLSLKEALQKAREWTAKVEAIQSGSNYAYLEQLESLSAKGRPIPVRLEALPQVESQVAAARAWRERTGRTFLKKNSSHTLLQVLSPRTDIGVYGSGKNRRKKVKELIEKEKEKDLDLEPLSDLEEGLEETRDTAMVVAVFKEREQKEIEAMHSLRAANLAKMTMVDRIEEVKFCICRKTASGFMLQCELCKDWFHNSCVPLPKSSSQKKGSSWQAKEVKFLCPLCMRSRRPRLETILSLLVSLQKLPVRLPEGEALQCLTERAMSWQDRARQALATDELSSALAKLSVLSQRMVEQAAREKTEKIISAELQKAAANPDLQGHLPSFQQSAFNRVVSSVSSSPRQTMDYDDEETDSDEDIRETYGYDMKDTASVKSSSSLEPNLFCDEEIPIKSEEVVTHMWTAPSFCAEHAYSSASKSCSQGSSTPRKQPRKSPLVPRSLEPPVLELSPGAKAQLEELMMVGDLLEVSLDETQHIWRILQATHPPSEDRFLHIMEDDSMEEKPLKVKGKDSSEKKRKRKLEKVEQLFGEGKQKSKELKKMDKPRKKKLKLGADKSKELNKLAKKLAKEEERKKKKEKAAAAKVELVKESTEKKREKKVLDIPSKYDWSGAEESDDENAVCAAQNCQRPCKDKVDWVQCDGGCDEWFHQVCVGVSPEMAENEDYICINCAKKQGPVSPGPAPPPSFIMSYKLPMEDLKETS
Chain of TP53-binding protein 1 (Q12888 whole entry): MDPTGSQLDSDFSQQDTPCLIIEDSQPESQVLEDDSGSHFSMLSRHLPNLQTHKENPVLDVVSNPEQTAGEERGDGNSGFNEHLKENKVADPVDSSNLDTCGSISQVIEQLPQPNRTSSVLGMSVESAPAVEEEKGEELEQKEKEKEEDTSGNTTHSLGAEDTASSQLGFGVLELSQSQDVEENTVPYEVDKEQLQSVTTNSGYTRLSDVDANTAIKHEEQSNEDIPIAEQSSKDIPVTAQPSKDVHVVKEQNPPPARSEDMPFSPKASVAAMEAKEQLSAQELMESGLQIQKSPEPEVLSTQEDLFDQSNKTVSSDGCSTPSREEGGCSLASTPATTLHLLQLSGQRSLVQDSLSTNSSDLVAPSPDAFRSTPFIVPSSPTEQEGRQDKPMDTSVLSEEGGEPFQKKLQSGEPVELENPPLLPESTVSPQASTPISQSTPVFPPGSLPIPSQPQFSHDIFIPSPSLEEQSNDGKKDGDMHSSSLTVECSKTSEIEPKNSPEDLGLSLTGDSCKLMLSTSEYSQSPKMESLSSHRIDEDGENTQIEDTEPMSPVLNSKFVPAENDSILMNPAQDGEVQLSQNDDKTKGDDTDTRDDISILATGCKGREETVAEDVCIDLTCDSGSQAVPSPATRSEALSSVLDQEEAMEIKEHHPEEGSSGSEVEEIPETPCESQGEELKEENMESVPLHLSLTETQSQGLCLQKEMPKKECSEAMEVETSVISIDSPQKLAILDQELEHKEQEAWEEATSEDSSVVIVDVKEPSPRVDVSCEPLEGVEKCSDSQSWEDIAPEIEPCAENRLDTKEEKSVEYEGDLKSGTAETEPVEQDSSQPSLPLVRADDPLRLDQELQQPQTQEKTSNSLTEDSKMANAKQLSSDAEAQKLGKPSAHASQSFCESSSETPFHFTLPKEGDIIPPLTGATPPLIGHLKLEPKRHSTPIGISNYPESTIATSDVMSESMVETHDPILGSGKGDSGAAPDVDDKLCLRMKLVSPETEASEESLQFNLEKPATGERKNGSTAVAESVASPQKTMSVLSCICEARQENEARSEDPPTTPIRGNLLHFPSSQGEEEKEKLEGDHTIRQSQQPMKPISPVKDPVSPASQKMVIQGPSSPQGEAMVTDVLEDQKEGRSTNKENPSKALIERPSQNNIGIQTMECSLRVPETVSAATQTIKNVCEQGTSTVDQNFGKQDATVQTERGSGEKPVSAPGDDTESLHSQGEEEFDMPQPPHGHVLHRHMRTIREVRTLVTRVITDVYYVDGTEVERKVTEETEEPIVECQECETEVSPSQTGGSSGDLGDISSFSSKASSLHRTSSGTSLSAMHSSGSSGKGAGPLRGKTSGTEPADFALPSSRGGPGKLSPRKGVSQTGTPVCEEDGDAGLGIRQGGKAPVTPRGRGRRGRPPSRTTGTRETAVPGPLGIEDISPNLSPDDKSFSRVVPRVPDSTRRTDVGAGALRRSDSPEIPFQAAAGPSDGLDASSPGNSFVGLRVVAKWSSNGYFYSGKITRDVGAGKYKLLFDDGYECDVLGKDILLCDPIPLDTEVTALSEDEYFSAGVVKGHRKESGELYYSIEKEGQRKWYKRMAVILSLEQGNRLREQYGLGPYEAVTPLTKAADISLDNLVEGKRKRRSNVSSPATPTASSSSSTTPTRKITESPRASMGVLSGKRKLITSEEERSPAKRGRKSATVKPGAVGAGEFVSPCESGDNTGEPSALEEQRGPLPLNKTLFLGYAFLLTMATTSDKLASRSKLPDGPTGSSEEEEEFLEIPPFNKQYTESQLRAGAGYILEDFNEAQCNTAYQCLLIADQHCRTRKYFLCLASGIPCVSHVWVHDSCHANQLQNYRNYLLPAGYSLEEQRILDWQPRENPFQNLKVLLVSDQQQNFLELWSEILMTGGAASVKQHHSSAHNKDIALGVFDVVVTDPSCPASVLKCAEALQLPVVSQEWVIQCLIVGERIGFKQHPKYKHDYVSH
Chain of PHD finger protein 23 (Q9BUL5 whole entry): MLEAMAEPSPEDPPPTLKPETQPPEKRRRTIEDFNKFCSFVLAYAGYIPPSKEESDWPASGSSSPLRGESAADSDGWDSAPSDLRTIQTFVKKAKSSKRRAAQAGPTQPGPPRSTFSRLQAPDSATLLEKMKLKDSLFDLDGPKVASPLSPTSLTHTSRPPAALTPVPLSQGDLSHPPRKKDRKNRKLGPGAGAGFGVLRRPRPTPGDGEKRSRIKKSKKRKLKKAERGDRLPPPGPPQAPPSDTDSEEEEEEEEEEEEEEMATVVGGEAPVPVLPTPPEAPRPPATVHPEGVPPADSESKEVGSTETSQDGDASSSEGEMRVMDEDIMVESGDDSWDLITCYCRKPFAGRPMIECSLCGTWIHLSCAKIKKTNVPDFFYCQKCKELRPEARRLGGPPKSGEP

Turning to `O=C(c1cncc(Br)c1)N1CCC(N2CCCC2)CC1`, the IC50 in experiment [1] is > 10 µM; in experiment [2] it was > 10 µM; in experiment [3], 4700 nM; in experiment [4], > 10 µM; in experiment [5], > 10 µM; in experiment [6], > 10 µM.
In the case of `O=C(c1ccc(S(=O)(=O)N2CCC(N3CCCC3)CC2)cc1)N1CCC(N2CCCC2)CC1`, the IC50 in experiment [1] was > 10 µM; in experiment [2], > 10 µM; in experiment [3] it was 97 nM; in experiment [4] it was > 10 µM; in experiment [5], > 10 µM; in experiment [6] it was > 10 µM.
Consider `O=C(c1ccc(C(=O)N2CCC(N3CCCC3)CC2)cc1)N1CCC(C2CCCCC2)CC1`, for which the IC50 in experiment [2] was > 10 µM; in experiment [3], 1600 nM; in experiment [4], > 10 µM; in experiment [5], > 10 µM; in experiment [6], > 10 µM.
As to `O=C(c1ccc(C(=O)N2CCC(N3CCCC3)CC2)c2ccccc12)N1CCC(N2CCCC2)CC1`, the IC50 in experiment [1] is > 10 µM; in experiment [2], > 10 µM; in experiment [3], 43 nM; in experiment [4], 10.7 µM; in experiment [5] it was > 10 µM; in experiment [6], > 10 µM.
With `O=C(c1ccc(C(=O)N2CCC(N3CCCC3)CC2)c(NCc2ccccc2)c1)N1CCC(N2CCCC2)CC1`, the IC50 was > 10 µM in experiment [1]; > 10 µM in experiment [2]; 50 nM in experiment [3]; 8.7 µM in experiment [4]; > 10 µM in experiment [5]; > 10 µM in experiment [6].
Take `CCN1Cc2ccc(NC(=O)c3ccc(C(=O)N4CCC(N5CCCC5)CC4)cc3)cc2C1`: the half-inhibitory concentration (IC50) is > 10 µM in experiment [1]; > 10 µM in experiment [2]; 350 nM in experiment [3]; > 10 µM in experiment [4]; > 10 µM in experiment [5]; > 10 µM in experiment [6].
For `O=C(c1ccc(C(=O)N2CCC(N3CCCC3)CC2)c(Oc2ccccc2)c1)N1CCC(N2CCCC2)CC1`, the IC50 in experiment [1] was > 10 µM; in experiment [2] it was > 10 µM; in experiment [3] it was 53 nM; in experiment [4] it was > 10 µM; in experiment [5], > 10 µM; in experiment [6], > 10 µM.
On to `Cc1cc(C(=O)N2CCC(N3CCCC3)CC2)c(C)cc1C(=O)N1CCC(N2CCCC2)CC1`, for which the IC50 in experiment [1] was > 10 µM; in experiment [2], > 10 µM; in experiment [3], 240 nM; in experiment [4], > 10 µM; in experiment [5], > 10 µM; in experiment [6], > 10 µM.
With `CN(C)C1CCN(C(=O)c2ccc(C(=O)N3CCC(N4CCCC4)CC3)cc2)CC1`, the IC50 in experiment [1] was > 10 µM; in experiment [2] it was > 10 µM; in experiment [3], 180 nM; in experiment [4], > 10 µM; in experiment [5], > 10 µM; in experiment [6], > 10 µM.
As to `O=C(c1ccc(C(=O)N2CCC(N3CCCC3)CC2)cc1)N1CCC(N2CCCCC2)CC1`, the IC50 in experiment [1] was > 10 µM; in experiment [2], > 10 µM; in experiment [3], 160 nM; in experiment [4], > 10 µM; in experiment [5], > 10 µM; in experiment [6] it was > 10 µM.
As to `O=C(c1ccc(C(=O)N2CCC(N3CCCC3)CC2)c([N+](=O)[O-])c1)N1CCC(N2CCCC2)CC1`, the IC50 in experiment [1] is > 10 µM; in experiment [2], > 10 µM; in experiment [3], 88 nM; in experiment [4], > 10 µM; in experiment [5], > 10 µM; in experiment [6] it was > 10 µM.
As for `O=C(c1ccc(C(=O)N2CCC3(CCNC3)C2)cc1)N1CCC(N2CCCC2)CC1` (stereo not given), the IC50 in experiment [1] is > 10 µM; in experiment [2], > 10 µM; in experiment [3], 2200 nM; in experiment [4] it was > 10 µM; in experiment [5], > 10 µM; in experiment [6], > 10 µM.
Regarding `O=C(c1ccc(C(=O)N2CCC(N3CCC3)CC2)cc1)N1CCC(N2CCC2)CC1`, the IC50 in experiment [1] is > 10 µM; in experiment [2] it was > 10 µM; in experiment [3] it was 350 nM; in experiment [4] it was > 10 µM; in experiment [5] it was > 10 µM; in experiment [6], > 10 µM.
Take `C[N+]1(C2CCN(C(=O)c3ccc(C(=O)N4CCC(N5CCCC5)CC4)cc3)CC2)CCCC1`: the IC50 in experiment [1] was > 10 µM; in experiment [2], > 10 µM; in experiment [3], 81 nM; in experiment [4], > 10 µM; in experiment [5] it was > 10 µM; in experiment [6], > 10 µM.
Take `O=C(c1ccc(CN2CCC(N3CCCC3)CC2)cc1)N1CCC(N2CCCC2)CC1`: the IC50 is > 10 µM in experiment [1]; > 10 µM in experiment [2]; 130 nM in experiment [3]; > 10 µM in experiment [4]; > 10 µM in experiment [5]; > 10 µM in experiment [6].
Consider `O=C(c1ccc(C(=O)N2CCC(N3CCCC3)CC2)c(C(=O)N2CCC(N3CCCC3)CC2)c1)N1CCC(N2CCCC2)CC1`, for which the IC50 in experiment [1] is > 10 µM; in experiment [2] it was > 10 µM; in experiment [3], 110 nM; in experiment [4], 7.9 µM; in experiment [5], > 10 µM; in experiment [6] it was > 10 µM.
`O=C(c1ccc(C(=O)N2CC(N3CCCC3)C2)cc1)N1CCC(N2CCCC2)CC1`: the IC50 is > 10 µM in experiment [1]; > 10 µM in experiment [2]; 300 nM in experiment [3]; > 10 µM in experiment [4]; > 10 µM in experiment [5]; > 10 µM in experiment [6].
Take `O=C(c1ccc(C(=O)N2CCC(N3CCOCC3)CC2)cc1)N1CCC(N2CCCC2)CC1`: the IC50 in experiment [1] was > 10 µM; in experiment [2] it was > 10 µM; in experiment [3] it was 1100 nM; in experiment [4] it was > 10 µM; in experiment [5] it was > 10 µM; in experiment [6] it was > 10 µM.
Turning to `O=C(c1ccc(C(=O)N2CCC(N3CCCC3)CC2)s1)N1CCC(N2CCCC2)CC1`, the IC50 in experiment [1] is > 10 µM; in experiment [2], > 10 µM; in experiment [3], 68 nM; in experiment [4], > 10 µM; in experiment [5], > 10 µM; in experiment [6], > 10 µM.
Turning to `O=C(c1ccc(C(=O)N2CCC(N3CCCC3)CC2)c(Cc2ccccc2)c1)N1CCC(N2CCCC2)CC1`, the IC50 is > 10 µM in experiment [1]; > 10 µM in experiment [2]; 51 nM in experiment [3]; > 10 µM in experiment [4]; > 10 µM in experiment [5]; > 10 µM in experiment [6].
As for `CCN1Cc2ccc(NC(=O)c3ccc(C(=O)N4CC5CCC(C4)C5N4CCCC4)cc3)cc2C1` (stereo not given), the IC50 in experiment [1] was > 10 µM; in experiment [2], > 10 µM; in experiment [3] it was 150 nM; in experiment [4], > 10 µM; in experiment [5], > 10 µM; in experiment [6], > 10 µM.

The record behind these values is ChEMBL document CHEMBL2424619, “Small-molecule ligands of methyl-lysine binding proteins: optimization of selectivity for L3MBTL3” (J Med Chem, 2013).
